Results reported in ChEMBL document CHEMBL1123006, “Synthesis and cytotoxic activity of hydroxylated derivatives of olivacine in relation with their biotransformation” (1985).

Experiments:
[1] = species: Rattus norvegicus; assay: Phenobarbital induced rat hepatic microsomal hydroxylation in vitro; assay type: functional; conditions: Liver
How it was run: (§1)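 Liver microsomes from male Sprague–Dawley rats given phenobarbital 80 mg/kg/day ip in 0.9% NaCl for 3 days, killed 2 days after last dose. Microsomes 0.5 mg protein/mL in Tris-HCl 0.02 M pH 7.4 with 1.15% KCl; olivacine acetate at five levels, 5–50 µM; NADPH 1 mg/mL; 37 °C, 5 min. Butanol extract, HPLC; Km/Vmax by Lineweaver-Burk; two rats.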

[2] = system: L1210; assay: Antitumor activity against L1210 leukemia cells expressed as dose concentration that reduces number of cells by 50% after 48 hrs exposure to drug.; assay type: functional; conditions: Mus musculus, L1210, 48 h; read-out: ID50 (the source's name)
How it was run: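 L1210 leukemia cells grown in vitro with drug for 48 h; cell number counted against untreated control; ID50 taken as the concentration cutting cell number by 50%.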

[3] = species: Rattus norvegicus; assay: Non induced rat hepatic microsomal hydroxylation in vitro; assay type: functional; conditions: Liver
How it was run: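 Liver microsomes from male Sprague–Dawley rats given only vehicle ip (sunflower oil or 0.9% NaCl). Microsomes 0.5 mg protein/mL in Tris-HCl 0.02 M pH 7.4 with 1.15% KCl; olivacine acetate at five levels, 5–50 µM; NADPH 1 mg/mL; 37 °C, 5 min. Butanol extract, HPLC; Km/Vmax by Lineweaver-Burk; two rats.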

[4] = species: Rattus norvegicus; assay: Benzo[a]pyrene induced rat hepatic microsomal hydroxylation in vitro; assay type: functional; conditions: Liver
How it was run: as §1, with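 “given benzo[a]pyrene 20” for “given phenobarbital 80”, “in sunflower oil” for “in 0.9% NaCl”, “for 2” for “for 3”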

[5] = system: Mus musculus; assay: Highest nonlethal dose against mice administered through intraperitoneal route; assay type: functional
[6] = system: L1210; assay: Antitumor efficiency against L1210 leukemia cells expressed as % increase in life span (ILS) 24 hrs after ip grafting (10e5 cells); assay type: functional, Mus musculus
How it was run: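 DBA/2 mice given 10^5 L1210 cells intraperitoneally, then a single ip drug dose 24 h later. ILS = (median survival of treated − median survival of controls) / median survival of controls × 100.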

[7] = system: Mus musculus; assay: Cytotoxicity against L1210 leukemia cells administered through intraperitoneal route in mice; assay type: functional

Row | SMILES | Km [1] [µM] | IC50 [2] [nM] | Km [3] [µM] | Km [4] [µM] | Vmax [1] [nM/min] | Vmax [3] [nM/min] | LD0 [5] [mg/kg] | ILS [6] [%] | Vmax [4] [nM/min] | LD0 [7] [mg/kg]
1 | Cc1nccc2c(C)c3[nH]c4c(O)cccc4c3cc12 | 41.4 | 12800 | 29.4 | 29 |  |  |  |  |  | 
2 | Cc1nccc2c(C)c3[nH]c4ccc(O)cc4c3cc12 | 40 | 60 | 25 | 22.2 | 1.28 | 0.58 | 50 | 39 | 7.14 | 
3 | Cc1c2ccncc2c(C)c2c1[nH]c1ccccc12 [ELLIPTECINE] |  | 990 |  |  |  |  |  |  |  | 50
4 | Cc1nccc2c(C)c3[nH]c4ccccc4c3cc12 |  | 2030 |  |  |  |  |  | 35 |  | 250
